Laboratory results from the RNAGym collection of RNA variant scans (doi:10.1126/science.aae0568).
Fewer inactive variants are shown than the library holds.

B1: tRNA (parent)
chain: GUUCCGUUGGCGUAAUGGUAACGCGUCUCCCUCCUAAGGAGAAGACUGCGGGUUCGAGUCCCGUACGGAACG

Variants of: B1
Experiment: yeast fitness relative to wild type (ratio to wild type); higher = fitter; tRNA-Arg(CCU), competitive growth, 37 C, YPD
Procedure, shortened: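 Genotype frequency changes were the basis for Darwinian fitness relative to wild type. The frequencies came from 100-nucleotide paired-end sequencing of gene amplicons from the start population and each end population of pooled yeast strains with tRNA-Arg(CCU) gene variants at the native locus. Competition ran in YPD at 37°C for 24 hours in six replicates, genotypes needed ≥ 100 starting reads, and estimates < 0.5 were set to 0.5.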

Variant	yeast fitness
C5U C22G C29A C61A	≤ 0.5
C5U C11U	0.889
C5U C22G A69C	0.691
C5U C29U A36G U59A	≤ 0.5
C5U U7G C30A A65C	1.07
C5U C31U C34U	≤ 0.5
C5U C31U U47C	0.701
C5U G17A A40U A42C C49A	0.684
C5U C22U A57U	0.574
C5U G12C	0.818
C5U G12A	0.959
C5U C11A A21C C27G	0.564
C5U C33U C34U G58C G63A	≤ 0.5
C5U G10C A15G G67U	≤ 0.5
C5U C24G A40C A45U	≤ 0.5
C5U C29U G50C U59A	≤ 0.5
C5U C34G U35C	0.533
C5U C61G G67U	≤ 0.5
C5U C29G C30G	≤ 0.5
C5U C24U G38C G44C	≤ 0.5
C5U C27A A42U	0.642

Variant	yeast fitness
C5U G50C A70U	0.575
C5U C27U A36G	0.75
C5U G41A C55G C66U	≤ 0.5
C5U C27G G68C	0.577
C5U C11G G48C C66U	≤ 0.5
C5U U7A C34U G56A G67A	≤ 0.5
C5U G41A G52C	≤ 0.5
C5U G41A G52A	≤ 0.5
C5U C27U U35G A36G G58C C66U	≤ 0.5
C5U C61A G68A	≤ 0.5
C5U C11U C29A A40C A45C C61G	0.612
C5U U7G A40G A57U	≤ 0.5
C5U C46U C55A G56C	≤ 0.5
C5U G9A	0.972
C5U C11A A20C C22G C30U C31G C61A	0.543
C5U U7A C62A A69G A70G	≤ 0.5
C5U C49U	0.953
C5U C49A	0.78
C5U G44C C61U	0.702
C5U C22G C29G C60A G67A	≤ 0.5
C5U C11U U32G C33A U47A C62U C66G	≤ 0.5

Variant	yeast fitness
C5U C11G A14G C29G	≤ 0.5
C5U C11A C34G	≤ 0.5
C5U U8C C29G U53G	≤ 0.5
C5U C11U C24A C55A A65G	≤ 0.5
C5U G38C A65U	≤ 0.5
C5U C11U A69U	0.734
C5U U7C G68C	≤ 0.5
C5U A57G G63A	0.63
C5U C29U G44A	0.868
C5U A45U C62G A65G	0.698
C5U C61U A70G	0.609
C5U C11U A57U	0.544
C5U C22G C29A A45U A70C	≤ 0.5
C5U U7G C30U G51C C61A	≤ 0.5
C5U U7A A45G G67A	≤ 0.5
C5U C30G	0.676
C5U C30U	0.942
C5U C46U U59G	0.538
C5U G18C C22U G50A	0.572
C5U G52A	0.697
C5U A65C	0.922

Variant	yeast fitness
C5U A65U	0.999
C5U A45U C62G G63A	≤ 0.5
C5U A65G A69G A70U	≤ 0.5
C5U C24A G67C	0.547
C5U C49U G56U	0.538
C5U C27G G38A	0.515
C5U U7A C30A G58C	0.543
C5U C24U C55U	0.711
C5U G38C G48C G52A	≤ 0.5
C5U G18A C30A G58A G68U	0.581
C5U G17C A21U A40G U47G G48C	≤ 0.5
C5U C11U A36U C49G	≤ 0.5
C5U C11U U35G A43U C46G U53C A69C	0.549
C5U G48A G51C	≤ 0.5
C5U C22G C27G C29G C49U	≤ 0.5
C5U G48A	0.891
C5U C27G U47C A70U	≤ 0.5
C5U C31U G41A U64C	≤ 0.5
C5U C27G A40C	≤ 0.5
C5U C30A C33G A42C C62A	≤ 0.5
C5U G18A A40U U47C	0.501
